Source: ChEMBL document CHEMBL1136923, “Highly potent, orally available anti-inflammatory broad-spectrum chemokine inhibitors” (J Med Chem, 2009)
Each block holds one compound with its values, some of them ahead of it.

What was measured:
[1] = biological target: C-C chemokine receptor type 2 (Homo sapiens) (UniProt P41597); assay: Antagonist activity at CCR2 in human THP1 cells assessed as inhibition of CCL2-induced chemotaxis after 2 hrs by microtiter format trans-well migration assay; type: functional, cell-based; conditions: THP-1
Outline: (§1)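 Microtiter trans-well migration assay in Gey's balanced salt solution with 1 mg/mL endotoxin-free BSA, no fetal calf serum. Migration ran 2 h at 37 °C. Compounds dissolved in DMSO and added to both top and bottom compartments, final DMSO 1%.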

[2] = biological target: C-C chemokine receptor type 2 (Homo sapiens) (UniProt P41597); assay: Antagonist activity at CCR2 in human THP1 cells assessed as inhibition of CCL2-induced chemotaxis at 1000 nM after 2 hrs by microtiter format trans-well migration assay; type: functional, cell-based; conditions: THP-1; outline: as §1
[3] = biological target: C-C chemokine receptor type 2 (Homo sapiens) (UniProt P41597); assay: Antagonist activity at CCR2 in human THP1 cells assessed as inhibition of CCL2-induced chemotaxis at 100 nM after 2 hrs by microtiter format trans-well migration assay; type: functional, cell-based; conditions: THP-1; outline: as §1
[4] = biological target: C-C chemokine receptor type 2 (Homo sapiens) (UniProt P41597); assay: Antagonist activity at CCR2 in human THP1 cells assessed as inhibition of CCL2-induced chemotaxis at 10 nM after 2 hrs by microtiter format trans-well migration assay; type: functional, cell-based; conditions: THP-1; outline: as §1
[5] = biological target: C-C chemokine receptor type 2 (Homo sapiens) (UniProt P41597); assay: Antagonist activity at CCR2 in human THP1 cells assessed as inhibition of CCL2-induced chemotaxis at 1 nM after 2 hrs by microtiter format trans-well migration assay; type: functional, cell-based; conditions: THP-1; outline: as §1
[6] = biological target: C-C chemokine receptor type 2 (Homo sapiens) (UniProt P41597); assay: Antagonist activity at CCR2 in human THP1 cells assessed as inhibition of CCL2-induced chemotaxis at 0.1 nM after 2 hrs by microtiter format trans-well migration assay; type: functional, cell-based; conditions: THP-1; outline: as §1
[7] = biological target: C-C chemokine receptor type 2 (Homo sapiens) (UniProt P41597); assay: Antagonist activity at CCR2 in human THP1 cells assessed as inhibition of CCL2-induced chemotaxis at 0.01 nM after 2 hrs by microtiter format trans-well migration assay; type: functional, cell-based; conditions: THP-1; outline: as §1
Mus musculus [8] = assay: Antiinflammatory activity in sc dosed mouse assessed as inhibition of LPS-induced TNFalpha upregulation measured 2 hrs after LPS challenge; type: functional
Mus musculus [9] = assay: Antiinflammatory activity in sc dosed mouse assessed as inhibition of LPS-induced TNFalpha upregulation measured 2 hrs after LPS challenge relative to control; type: functional
Outline: (§2)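 Murine sublethal LPS endotoxemia screen. LPS is injected intraperitoneally and serum TNF-α is measured 2 h later as the end point. Compound is given subcutaneously or orally in a vehicle of 0.6% DMSO plus 1% carboxymethylcellulose (final concentrations) in sterile water. Values are % relative to control.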

Mus musculus [10] = assay: Antiinflammatory activity in po dosed mouse assessed as inhibition of LPS-induced TNFalpha upregulation measured 2 hrs after LPS challenge; type: functional
Mus musculus [11] = assay: Antiinflammatory activity in po dosed mouse assessed as inhibition of LPS-induced TNFalpha upregulation measured 2 hrs after LPS challenge relative to control; type: functional; outline: as §2
Mus musculus [12] = assay: Antiinflammatory activity in mouse assessed as inhibition of LPS-induced TNFalpha upregulation at […], sc measured 2 hrs after LPS challenge; type: functional
Outline: (§3)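 Murine sublethal endotoxemia: LPS given intraperitoneally, with serum TNF-α measured 2 h after the LPS injection as the end point. Compound was given subcutaneously or orally. Vehicle was 0.6% DMSO and 1% carboxymethylcellulose (final concentrations) in sterile water. Effect is reported as % relative to control.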

Mus musculus [13] = assay: Antiinflammatory activity in mouse assessed as inhibition of LPS-induced TNFalpha upregulation at 0.0055 ug, sc measured 2 hrs after LPS challenge; type: functional; outline: as §3
Mus musculus [14] = assay: Antiinflammatory activity in mouse assessed as inhibition of LPS-induced TNFalpha upregulation at 0.013 ug, sc measured 2 hrs after LPS challenge; type: functional; outline: as §3
Mus musculus [15] = assay: Antiinflammatory activity in mouse assessed as inhibition of LPS-induced TNFalpha upregulation at 0.00013 mg, sc measured 2 hrs after LPS challenge; type: functional
Outline: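 Murine sublethal endotoxemia: LPS given intraperitoneally, serum TNF-α measured 2 h after LPS injection. Compound vehicle 0.6% DMSO plus 1% carboxymethylcellulose (final concentrations) in sterile water.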

Mus musculus [16] = assay: Antiinflammatory activity in mouse assessed as inhibition of LPS-induced TNFalpha upregulation at 0.0013 mg, sc measured 2 hrs after LPS challenge; type: functional; outline: as §3
Mus musculus [17] = assay: Antiinflammatory activity in mouse assessed as inhibition of LPS-induced TNFalpha upregulation at 0.013 mg, sc measured 2 hrs after LPS challenge; type: functional; outline: as §3
Mus musculus [18] = assay: Antiinflammatory activity in mouse assessed as inhibition of LPS-induced TNFalpha upregulation at 450 pg, po measured 2 hrs after LPS challenge; type: functional; outline: as §3
Mus musculus [19] = assay: Antiinflammatory activity in mouse assessed as inhibition of LPS-induced TNFalpha upregulation at 0.0023 ug, po measured 2 hrs after LPS challenge; type: functional; outline: as §3
Mus musculus [20] = assay: Antiinflammatory activity in mouse assessed as inhibition of LPS-induced TNFalpha upregulation at 0.016 ug, po measured 2 hrs after LPS challenge; type: functional; outline: as §3
Mus musculus [21] = assay: Antiinflammatory activity in mouse assessed as inhibition of LPS-induced TNFalpha upregulation at 0.057 ug, po measured 2 hrs after LPS challenge; type: functional; outline: as §3
Mus musculus [22] = assay: Antiinflammatory activity in mouse assessed as inhibition of LPS-induced TNFalpha upregulation at 0.61 ug, po measured 2 hrs after LPS challenge; type: functional; outline: as §3
Mus musculus [23] = assay: Antiinflammatory activity in mouse assessed as inhibition of LPS-induced TNFalpha upregulation at 0.016 mg, po measured 2 hrs after LPS challenge; type: functional; outline: as §3
[24] = Half life in Sprague-Dawley rat at 1 mg/kg, iv administered as single dose; type: ADME, organism-based; parameters: dose 1 mg/kg, route intravenous; conditions: in vivo
Outline: (§4)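 Male Sprague-Dawley rats, three per compound, receive a single intravenous dose in 5% DMSO in 0.9% saline. Food and water are given ad libitum. Plasma is taken at 5, 15, 30, 60, 120, 180, 240 and 480 min. Drug is measured by LC/MS/MS after extraction with 0.1% formic acid in acetonitrile. The curve is back-extrapolated to time zero assuming an initial volume of 0.26 L/kg.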

[25] = Clearance in Sprague-Dawley rat at 1 mg/kg, iv administered as single dose; type: ADME, organism-based; parameters: dose 1 mg/kg, route intravenous; conditions: in vivo; outline: as §4
[26] = Volume of distribution at steady state in Sprague-Dawley rat at 1 mg/kg, iv administered as single dose; type: ADME, organism-based; parameters: dose 1 mg/kg, route intravenous; conditions: in vivo, read-out: Vdss; outline: as §4
[27] = AUC (0 to t) in Sprague-Dawley rat at 1 mg/kg, iv administered as single dose; type: ADME, organism-based, Plasma; parameters: dose 1 mg/kg, route intravenous; conditions: Sprague-Dawley, plasma
Outline: (§5)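 Male Sprague-Dawley rats, three per compound per route, single dose. IV vehicle 5% DMSO in 0.9% saline; oral gavage vehicle 1% carboxymethylcellulose in 0.9% saline; fed ad libitum. Plasma taken 5–480 min post-dose, extracted with 0.1% formic acid in acetonitrile, quantified by LC/MS/MS (positive mode). AUC(0–t) by linear/log trapezoidal rule; IV curve back-extrapolated assuming initial volume 0.26 L/kg.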

[28] = Fractional bioavailability in Sprague-Dawley rat at 3 mg/kg, po administered as single dose; type: ADME, organism-based; conditions: in vivo
Outline: (§6)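 Male Sprague-Dawley rats, three per compound, receive a single oral dose by gavage in 1% carboxymethylcellulose in 0.9% saline, with food and water ad libitum. Plasma is sampled from 5 to 480 min and drug is quantified by positive-mode LC/MS/MS after acetonitrile/formic acid extraction. The lower limit of quantitation is about 2 ng/mL. Exposure is AUC(0→t) by the linear/log trapezoidal rule, and F is oral fractional bioavailability.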

[29] = Half life in Sprague-Dawley rat at 3 mg/kg, po administered as single dose; type: ADME, organism-based; parameters: dose 3 mg/kg, route oral; conditions: in vivo; outline: as §6
[30] = Cmax in Sprague-Dawley rat at 3 mg/kg, po administered as single dose; type: ADME, organism-based; parameters: dose 3 mg/kg, route oral; conditions: in vivo; outline: as §6
[31] = AUC (0 to t) in Sprague-Dawley rat at 3 mg/kg, po administered as single dose; type: ADME, organism-based; parameters: dose 3 mg/kg, route oral; conditions: plasma; outline: as §5
Mus musculus [32] = assay: Antiinflammatory activity in mouse assessed as inhibition of LPS-induced TNFalpha upregulation at 300 pg, sc measured 2 hrs after LPS challenge; type: functional
Outline: (§7)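 Sublethal murine endotoxemia with LPS given intraperitoneally. Compound was given subcutaneously in vehicle of 0.6% DMSO and 1% carboxymethylcellulose (final concentrations) in sterile water. Serum TNF-α was measured 2 h after LPS injection. Values are expressed as % relative to control.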

Mus musculus [33] = assay: Antiinflammatory activity in mouse assessed as inhibition of LPS-induced TNFalpha upregulation at 0.003 ug, sc measured 2 hrs after LPS challenge; type: functional; outline: as §3
Mus musculus [34] = assay: Antiinflammatory activity in mouse assessed as inhibition of LPS-induced TNFalpha upregulation at 0.03 ug, sc measured 2 hrs after LPS challenge; type: functional; outline: as §3
Mus musculus [35] = assay: Antiinflammatory activity in mouse assessed as inhibition of LPS-induced TNFalpha upregulation at 0.3 ug, sc measured 2 hrs after LPS challenge; type: functional; outline: as §3
Mus musculus [36] = assay: Antiinflammatory activity in mouse assessed as inhibition of LPS-induced TNFalpha upregulation at 0.003 mg, sc measured 2 hrs after LPS challenge; type: functional; outline: as §3
Mus musculus [37] = assay: Antiinflammatory activity in mouse assessed as inhibition of LPS-induced TNFalpha upregulation at 0.015 mg, sc measured 2 hrs after LPS challenge; type: functional; outline: as §7
Mus musculus [38] = assay: Antiinflammatory activity in mouse assessed as inhibition of LPS-induced TNFalpha upregulation at 0.03 mg, sc measured 2 hrs after LPS challenge; type: functional; outline: as §7
Mus musculus [39] = assay: Antiinflammatory activity in mouse assessed as inhibition of LPS-induced TNFalpha upregulation at 0.06 mg, sc measured 2 hrs after LPS challenge; type: functional; outline: as §7
Mus musculus [40] = assay: Antiinflammatory activity in mouse assessed as inhibition of LPS-induced TNFalpha upregulation at 0.12 mg, sc measured 2 hrs after LPS challenge; type: functional; outline: as §7

C-C chemokine receptor type 2 (Homo sapiens), sequence (P41597 whole entry, looked up): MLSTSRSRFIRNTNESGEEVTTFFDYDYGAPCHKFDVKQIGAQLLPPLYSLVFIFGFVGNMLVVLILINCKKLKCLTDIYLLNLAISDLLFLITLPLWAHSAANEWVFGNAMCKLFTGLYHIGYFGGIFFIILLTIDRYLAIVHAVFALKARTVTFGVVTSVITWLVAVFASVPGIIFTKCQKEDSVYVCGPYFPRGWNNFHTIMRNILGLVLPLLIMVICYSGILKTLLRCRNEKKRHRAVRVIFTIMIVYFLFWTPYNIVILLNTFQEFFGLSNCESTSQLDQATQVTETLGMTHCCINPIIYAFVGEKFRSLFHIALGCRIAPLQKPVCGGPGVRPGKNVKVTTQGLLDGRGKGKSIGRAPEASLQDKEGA

ED50 [1]: 0.04 nM
inhibition [2]: 102%
inhibition [3]: 101%
inhibition [4]: 102%
inhibition [5]: 101%
inhibition [6]: 80%
inhibition [7]: 33%
half-life [24]: 121 min
clearance [25]: 6.8 mL/min/kg
Vd [26]: 0.7 L/kg
AUC(0-t) [27]: 3860 ng·h/mL
bioavailability [28]: 71%
half-life [29]: 168 min
Cmax [30]: 989 ng/mL
AUC(0-t) [31]: 8220 ng·h/mL
Structure (SMILES): CC(C)(C)C(=O)N[C@H]1CCCCNC1=O
ED50 (Mus musculus [8]): 0.1 µg/kg
inhibition (INH) (Mus musculus [9]): 90%
ED50 (Mus musculus [10]): 0.1 µg/kg
inhibition (INH) (Mus musculus [11]): 80%
inhibition (INH) (Mus musculus [12]): 44%
inhibition (INH) (Mus musculus [13]): 73%
inhibition (INH) (Mus musculus [14]): 80%
inhibition (INH) (Mus musculus [15]): 81%
inhibition (INH) (Mus musculus [16]): 94%
inhibition (INH) (Mus musculus [17]): 91%
inhibition (INH) (Mus musculus [18]): 43%
inhibition (INH) (Mus musculus [19]): 41%
inhibition (INH) (Mus musculus [20]): 70%
inhibition (INH) (Mus musculus [21]): 76%
inhibition (INH) (Mus musculus [22]): 80%
inhibition (INH) (Mus musculus [23]): 83%

Structure (SMILES): C[C@@H]1C[C@H]2[C@@H]3CCC4=CC(=O)C=C[C@]4(C)[C@@]3(F)[C@@H](O)C[C@]2(C)[C@@]1(O)C(=O)CO [DEXAMETHASONE]
ED50 (Mus musculus [8]): 3 µg/kg
inhibition (INH) (Mus musculus [9]): 90%
inhibition (INH) (Mus musculus [32]): 24%
inhibition (INH) (Mus musculus [33]): 31%
inhibition (INH) (Mus musculus [34]): 33%
inhibition (INH) (Mus musculus [35]): 69%
inhibition (INH) (Mus musculus [36]): 75%
inhibition (INH) (Mus musculus [37]): 84%
inhibition (INH) (Mus musculus [38]): 90%
inhibition (INH) (Mus musculus [39]): 87%
inhibition (INH) (Mus musculus [40]): 88%
